Rows were chosen to be rich in hits. Some 29% of all compounds tested hit in one or more screens of this group.
tolC growth inh: blocks growth of E. coli BW25113 tolC mutant; OD615; growth inhibition, % at 10 µM (by protocol); 2.2% of 65,000 active; AID 573;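 active = growth inhibition at or above a cutoff equal to the mean over every tested compound plus 3 SD, cut at about 60% in these data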;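 also: growth measured after 20 h incubation at 37 °C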
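test system = E. coli BW25113 ΔtolC::kan bacteria | medium = LB with kanamycin 50 µg/mL | signal = OD at 615 nm | schedule = 37 °C, 20 h exposure | evaluation = % inhibition of E. coli growth | compound dosing = one dose of 10 µM final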
CYP2C19 activ: increases human CYP2C19 enzyme activity | AID 1025 | activation factor at 5 µM | 96,000 tested, under 10 active | P33261 | recombinant CYP2C19, luciferin-H EGE luminescence; hits give high values; 0 = fully inhibited enzyme, 1 = untreated enzyme;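 active = activation factor of at least 2 at 5 µM in the primary screen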;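 also: 0 = wells with 2.5 mM tranylcypromine and 1 = vehicle-only wells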
CYP2C9 act: activators of human CYP2C9 | P11712 | recombinant CYP2C9, luciferin-H conversion, luminescence; hits give high values; factor 1 = untreated enzyme, 0 = blocked | activation factor at 5 µM | 1.4% of 96,000 active;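 active = activation factor of 2 or more for CYP2C9 at a 5 µM dose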;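 also: 0 = sulfaphenazole-blocked wells and 1 = vehicle-only wells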
Target sequence (P11712 whole entry, looked up): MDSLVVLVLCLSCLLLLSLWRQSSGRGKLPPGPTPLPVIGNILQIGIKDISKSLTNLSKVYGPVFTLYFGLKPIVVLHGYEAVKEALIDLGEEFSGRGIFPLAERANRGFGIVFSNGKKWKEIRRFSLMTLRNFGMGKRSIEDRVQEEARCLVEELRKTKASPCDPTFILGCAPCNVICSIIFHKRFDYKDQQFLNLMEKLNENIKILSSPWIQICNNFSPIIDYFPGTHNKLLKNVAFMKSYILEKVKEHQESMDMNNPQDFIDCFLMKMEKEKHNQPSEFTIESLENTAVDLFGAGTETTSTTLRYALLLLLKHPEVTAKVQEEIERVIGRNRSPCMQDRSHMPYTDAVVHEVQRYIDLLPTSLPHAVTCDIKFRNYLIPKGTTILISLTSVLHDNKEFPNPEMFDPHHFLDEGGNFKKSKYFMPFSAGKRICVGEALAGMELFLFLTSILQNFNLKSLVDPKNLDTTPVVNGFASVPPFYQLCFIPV
E coli WT exp: blocks growth of wild type E. coli BW25113 | OD600 absorbance | growth inhibition, % at 100 µM | 0.15% of 98,000 active | AID 710;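 active = growth inhibition above about 50% at one test dose, limit read from the data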;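 also: growth measured after 20 h incubation at 37 °C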
CYP2C9 inhib: blocks human cytochrome P450 2C9; AID 777; inhibition, % at 5 µM; P11712; 20% of 96,000 active; CYP2C9 Supersomes, luciferin-H conversion, luminescence;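 active = blocking of liver enzyme CYP2C9 beyond about 50% at 5 µM, limit read from the data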
CYP2C19 inhib: human CYP2C19 inhibition; AID 778; P33261; CYP2C19 Supersomes, luciferin-H EGE luminescence, 30 min; inhibition, % at 5 µM; 21% of 96,000 active;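 active = CYP2C19 inhibition above a set limit at 5 µM in the primary screen, cut at about 50% in these data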;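 also: plate controls were negative control wells for no effect and 2.5 mM tranylcypromine positive control for full effect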
* = called active by the depositor.

How did CN(C(=O)CSc1nnc(Cc2cccc3ccccc23)n1N)C1CCS(=O)(=O)C1 (stereo not drawn) do in these assays?
CYP2C19 activ: 1.2; CYP2C9 act: 2*; E coli WT exp: 6; CYP2C9 inhib: -98; CYP2C19 inhib: -16

How did Nc1cc(N)nc(SCCOc2ccccc2F)n1 do in these assays?
tolC growth inh: 6; E coli WT exp: 4

How did O=C(Nc1ccc2nc(-c3cccnc3)[nH]c2c1)c1ccco1 do in these assays?
tolC growth inh: 1; CYP2C19 activ: 0.9; CYP2C9 act: 0.8; E coli WT exp: 14; CYP2C9 inhib: 17; CYP2C19 inhib: 10

What do the screens show for `CC(=O)N1N=C(c2ccncc2)OC12CCCC2`?
CYP2C19 activ: 0.5; CYP2C9 act: 1; E coli WT exp: 3; CYP2C9 inhib: 3; CYP2C19 inhib: 48

How did Cc1cc(OCC(F)(F)C(F)(F)C(F)(F)C(F)(F)C(F)(F)C(F)F)nc(N)n1 do in these assays?
CYP2C19 activ: 0.4; CYP2C9 act: 0.4; E coli WT exp: 9; CYP2C9 inhib: 57*; CYP2C19 inhib: 64*

Results for Nc1ccc2nc(SCc3ccc([N+](=O)[O-])cc3)sc2c1 ?
CYP2C19 activ: 0; CYP2C9 act: 0.4; E coli WT exp: -1; CYP2C9 inhib: 59*; CYP2C19 inhib: 97*

What do the screens show for `CCCCCN=C(C)c1c(O)c2ccccc2oc1=O`?
tolC growth inh: 13; CYP2C19 activ: 0.1; CYP2C9 act: 0.2; E coli WT exp: -2; CYP2C9 inhib: 78*; CYP2C19 inhib: 88*

Results for CCCCNC(=O)c1cc2c(=O)n3cccc(C)c3nc2n1C ?
tolC growth inh: 0; CYP2C19 activ: 1; CYP2C9 act: 1.4; CYP2C9 inhib: -44; CYP2C19 inhib: 3

How did Cc1ccc(S(=O)(=O)N/N=C\c2ccc(Cl)c([N+](=O)[O-])c2)cc1 do in these assays?
CYP2C19 activ: 0.1; CYP2C9 act: 0.3; E coli WT exp: -3; CYP2C9 inhib: 70*; CYP2C19 inhib: 87*

Results for O=C(CCCc1nc(-c2ccccc2)no1)Nc1cccnc1 ?
tolC growth inh: 11; CYP2C19 activ: 0.9; CYP2C9 act: 0.8; E coli WT exp: 7; CYP2C9 inhib: 21; CYP2C19 inhib: 13

How did O=C(CSc1nnc(COc2cccc3ccccc23)o1)N1CCN(C(=O)c2ccco2)CC1 do in these assays?
tolC growth inh: 23; E coli WT exp: -13

What do the screens show for `COc1ccc(NC(C)=O)cc1NC(C)C(=O)Nc1cccc2ccccc12` (stereo not drawn)?
CYP2C19 activ: 0.3; CYP2C9 act: 0.2; E coli WT exp: -3; CYP2C9 inhib: 82*; CYP2C19 inhib: 67*

Results for CC(C)CNc1oc(-c2ccc(F)cc2)nc1C#N ?
tolC growth inh: -14; CYP2C19 activ: 0.8; CYP2C9 act: 0.6; E coli WT exp: -5; CYP2C9 inhib: 40; CYP2C19 inhib: 16

What do the screens show for `CCOCCCNC(=O)C(NC(=O)C1CCC(=O)N1)c1ccc(C)cc1` (stereo not drawn)?
tolC growth inh: -8; CYP2C19 activ: 1.2; CYP2C9 act: 1.1; E coli WT exp: 2; CYP2C9 inhib: -11; CYP2C19 inhib: -24

How did O=C1CCC(=O)N1c1nc2nc(-c3ccccc3)cc(-c3ccccc3)n2n1 do in these assays?
tolC growth inh: 10; CYP2C19 activ: 0.9; CYP2C9 act: 0.7; E coli WT exp: -3; CYP2C9 inhib: 27; CYP2C19 inhib: 12

What do the screens show for `COc1ccccc1Oc1ccc(S(=O)(=O)N2CCCC2)cc1`?
tolC growth inh: 10; CYP2C19 activ: 0.4; CYP2C9 act: 0.2; E coli WT exp: -11; CYP2C9 inhib: 78*; CYP2C19 inhib: 56*

What do the screens show for `CS(=O)(=O)N(CCc1ccccc1)CC(=O)N1CCN(Cc2ccccc2)CC1`?
tolC growth inh: 11; E coli WT exp: -6

What do the screens show for `Cc1onc(-c2ccccc2)c1C(=O)NCC1CCN(C(=O)c2c(-c3ccccc3)noc2C)CC1`?
CYP2C19 activ: 0.8; CYP2C9 act: 0.7; E coli WT exp: 6; CYP2C9 inhib: 32; CYP2C19 inhib: 18

What do the screens show for `COC(=O)C(CCCCNC(=O)OCc1ccccc1)NC(=O)CN` (stereo not drawn)?
tolC growth inh: -5; CYP2C19 activ: 0.5; CYP2C9 act: 0.6; E coli WT exp: 1; CYP2C9 inhib: 44; CYP2C19 inhib: 51*

Results for CCOC(=O)C1=C(C)N=C(/N=C/N(C)C)SC1c1ccccc1 (stereo not drawn) ?
tolC growth inh: 4; CYP2C19 activ: 0.3; CYP2C9 act: 0.5; E coli WT exp: 11; CYP2C9 inhib: 48; CYP2C19 inhib: 71*

How did O=C(CSc1nc2ccccc2[nH]1)Nc1ccccc1N1CCOCC1 do in these assays?
tolC growth inh: 21; CYP2C19 activ: 0; CYP2C9 act: 0.2; E coli WT exp: 0; CYP2C9 inhib: 79*; CYP2C19 inhib: 98*

Results for Cc1ccc(N(C(=O)CNC(=O)c2ccco2)C(C(=O)NCC2CCCO2)c2ccccc2)cc1 (stereo not drawn) ?
tolC growth inh: -2; CYP2C19 activ: 0.1; CYP2C9 act: 0.8; E coli WT exp: -9; CYP2C9 inhib: 16; CYP2C19 inhib: 85*

Results for O=C(CN1CCOCC1)NC1CC2CCC1C2 (stereo not drawn) ?
tolC growth inh: -20; CYP2C19 activ: 1.1; CYP2C9 act: 1.2; E coli WT exp: 2; CYP2C9 inhib: -24; CYP2C19 inhib: -6

What do the screens show for `CCOC(=O)N1CCN(C(=O)c2ccc(N3CCCC3=O)cc2)CC1`?
tolC growth inh: -22; CYP2C19 activ: 1; CYP2C9 act: 1; E coli WT exp: 7; CYP2C9 inhib: 2; CYP2C19 inhib: 0

Results for Cn1c(=O)oc2cc(S(=O)(=O)N3CCCC(C(=O)N4CC=C(c5ccccc5)CC4)C3)ccc21 (stereo not drawn) ?
tolC growth inh: 4; CYP2C19 activ: 0.3; CYP2C9 act: 1.2; E coli WT exp: -4; CYP2C9 inhib: -22; CYP2C19 inhib: 72*

Results for COC(=O)C1=C(N)c2c(F)cccc2C1(C#N)c1ccc(F)cc1 (stereo not drawn) ?
CYP2C19 activ: 0.3; CYP2C9 act: 0.6; E coli WT exp: 2; CYP2C9 inhib: 37; CYP2C19 inhib: 66*

How did CCC(=O)NC1=C(NC(C)c2ccccc2)C(=O)c2ccccc2C1=O (stereo not drawn) do in these assays?
CYP2C19 activ: 0.7; CYP2C9 act: 0.5; E coli WT exp: 5; CYP2C9 inhib: 52*; CYP2C19 inhib: 30

What do the screens show for `Cc1csc(SCc2nnc(-c3ccccc3Br)o2)n1`?
tolC growth inh: 15; CYP2C19 activ: 0.4; CYP2C9 act: 0.6; E coli WT exp: 1; CYP2C9 inhib: 42; CYP2C19 inhib: 60*

Assay outcomes as filed in PubChem.
